Assay outcomes: PubChem, several laboratories
beta cell repl: induces beta-cell replication in MIN6 cells. proliferation, % at 10 µM. 330,000 compounds, 0.29% hits. MIN6 cells proliferation, ATPlite luminescence, 48 h; cells starved in 0.2% serum; 100% = growth in 10% serum. AID 2380;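 active means compounds whose signal lies at least 3.5 SD above the mean of all wells on their plate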;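 further: 0% = DMSO-treated cells in low-serum medium and 100% = 10% serum control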
MC4R ag barr: human MC4R agonism via beta-arrestin; 360,000 compounds, 0.98% hits; AID 540308; U2OS MC4R beta-arrestin complementation, luminescence; percent of melanotan II response, DMSO zero; activation, % at 8.9 µM;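 active means activation above a per-plate cutoff, the mean activation of sample wells on that plate plus 3 SD, cut at about 8% in these data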
TMEM16A act: mouse TMEM16A channel activation, primary screen; HEK293 TMEM16A/YFP-H148Q/I152L, iodide quench fluorescence; hits give low values; AID 623877; Q8BHY3; 340,000 compounds, 0.3% hits; B-score at 10 µM;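 active means fluorescence-ratio B-score plate-corrected deviation score at least 3 library SD below zero, with starting fluorescence score within 5 deviations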;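 further: channel opened by trigger with iodide after compound preincubation; score built on the fluorescence ratio of max minus min over baseline; more negative score means more quench and so TMEM16A activation or potentiation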
ANO1 block: blocks the mouse calcium-activated chloride channel TMEM16A | HEK293 TMEM16A/YFP iodide influx fluorescence, ionomycin | 310,000 compounds, 1.2% hits | normalized B-score (activity score, 25-100; higher = stronger inhibition) at 10 µM | Q8BHY3;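 active means ratio plate-corrected score three or more library SD toward inhibition, starting fluorescence score within five deviations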;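 further: score derived from kinetic fluorescence span divided by baseline fluorescence per well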
MC4R antag cAMP: blocks human MC4R cAMP signaling | MC4R-expressing cells, MTII-stimulated cAMP, LANCE TR-FRET | inhibition, % at 6.5 µM | 360,000 compounds, 0.48% hits;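 active means inhibition above its plate's cutoff, the mean of tested wells on that plate plus 3 SD, cut at about 29% in these data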;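 further: 0% = Melanotan II alone and 100% = Melanotan II plus saturating MCL0020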
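Assay system: U2OS-MC4R stable cell line; Also added: Melanotan II; Technique: Eu-cAMP/anti-cAMP TR-FRET, emission 671 nm; Times: 30-min compound, 1-h challenge, 1-h detection, room temperature.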
HTR2A ag: agonists of mouse serotonin 5-HT2A receptor (HTR2A); 360,000 compounds, 0.66% hits; P35363; activation, % at 7.6 µM; AID 624169; CHO-K1 mHTR2A beta-arrestin complementation, luminescence; percent of 30 µM serotonin response;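 active means activation above a run cutoff, the mean activation of all tested compounds plus 3 SD, cut at about 14% in these data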;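 further: 0% = plate median of compound wells and 100% = 30 µM serotonin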
TMEM16A reconf: reconfirmed blocker of mouse TMEM16A calcium-activated chloride channel; shares compounds with ANO1 block; HEK293 TMEM16A/YFP-H148Q, iodide quench fluorescence; ionomycin added to raise cell calcium; inhibition, % at 10 µM; 2,300 compounds, 39% hits;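 active means mean duplicate percent inhibition, scaled so buffer wells are 0 and the reference blocker 100, over three buffer SD above buffer mean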
HEK293 Ca mobil: counter-screen for TMEM16A inhibitors: effect on calcium mobilization; calcium response (% of ionomycin), % at 10 µM; shares compounds with ANO1 block; AID 652231; 2,300 compounds, 2% hits; TMEM16A/YFP HEK293, Fluo4 calcium mobilization;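 active means duplicate-averaged calcium signal over 20% of the ionomycin maximum, relative to buffer baseline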;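 further: each well's signal is peak minus trough fluorescence divided by its pre-addition baseline; 0% = buffer wells and 100% = ionomycin wells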
Parental YFP cnt: acts in parental YFP-HEK293 cells lacking TMEM16A, counter-screen; shares compounds with ANO1 block; iodide YFP quench, ionomycin; YFP ratio F(max-min)/F0 at 10 µM; 2,300 tested, under 10 active; AID 652233;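 active means yellow fluorescent protein signal ratio exceeding the buffer control mean by over 5 SD of those controls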;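 further: ratio is mean of duplicate wells from kinetic YFP trace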
ClC-1 inh: selectivity of TMEM16A inhibitors: inhibition of rat ClC-1 chloride channel; ratio percent, % at 10 µM; shares compounds with ANO1 block; AID 652236; CHO ClC-1-YFP, iodide influx fluorescence quench; iodide control reads 0, buffer control 100; 2,300 tested, under 10 active;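 active means duplicate-mean ratio percent above the mean of iodide-only control wells, which defines zero, plus 5 of their SD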;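 further: higher percent means stronger block of ClC-1 iodide influx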
Starred values were filed as active, the others as inactive; i = inactive; x = not tested or not shown; ! = a repeat was not active. The list is not random: actives were taken first. Their share in the collection is about 3.4%.

SMILES	beta cell repl	MC4R ag barr	TMEM16A act	ANO1 block	MC4R antag cAMP	HTR2A ag	TMEM16A reconf	HEK293 Ca mobil	Parental YFP cnt	ClC-1 inh
Nc1c(C(=O)Nc2nccs2)sc2nc(-c3cccs3)cc(C(F)(F)F)c12	-3	5	i	i	4	0	i	i	-0.64	39
Cn1c(N)c(C(=O)COC(=O)CC(NC(N)=O)c2ccc(Cl)cc2)c(=O)n(C)c1=O (centres undefined)	3	0	i	x	5	-2	x	x	x	x
Cc1ccc(CCNc2ncnc(Cl)c2N)cc1	x	0	i	x	9	3	x	x	x	x
O=C(O)/C(=C/c1ccc(Cl)c([N+](=O)[O-])c1)c1ccc(S(=O)(=O)N2CCCCC2)s1	x	0	i	x	20	-2	x	x	x	x
COc1ccccc1C1CC(=O)Oc2cc(O)ccc21 (centres undefined)	x	1	x	x	-6	3	x	x	x	x
O=C1/C(=C/c2ccco2)CCc2ccccc21	0	-1	i	i	4	-1	x	x	x	x
COC(=O)c1scc(C#N)c1N/N=C(\C#N)S(=O)(=O)c1ccc(Cl)cc1	-6	0	i	25*	8	4	i	i	-1	-24
O=C1c2ccccc2C(=O)N1CCCc1nc(-c2ccccn2)no1	-5	0	i	i	3	2	x	x	x	x
O=C(COC(=O)Cc1c(Cl)cccc1Cl)Nc1ccccc1-c1ccccc1	-2	4	i	25*	6	2	i	i	-1	-6
COC(=O)c1ccccc1NC(=O)C1CCN(c2ncnc3c2nc2n3CCCCC2)CC1	-1	-2	i	100*	1	3	i	i	-1.1	-8
CC(C)C1Cc2c(sc3[nH]c(=S)n(Cc4ccccc4)c(=O)c23)CO1 (centres undefined)	-4	1	i	100*	3	-1	i	i	-0.85	-2
CC1CCN(C(=O)c2cc(-c3ccc4c(c3)OCO4)on2)CC1	0	0	i	i	4	-8	i	i	-0.94	2
FC(F)C(F)(F)c1cc(-c2ccc(Cl)cc2)n[nH]1	-3	0	i	100*	0	-2	97%*	i	-0.94	-28
Cc1onc(-c2ccccc2)c1C(=O)NC(=S)NNC(=O)c1cc(-c2ccc(F)cc2)n[nH]1	-6	-3	i	25*	10	1	i	i	-0.84	2
CCOC(=O)c1c(C)[nH]c(C(=O)OCC(=O)N(CC(C)C)C2CCS(=O)(=O)C2)c1C (centres undefined)	3	-3	i	x	-3	11	x	x	x	x
O=C(Nc1nnc(-c2cccs2)o1)c1cccc(C(F)(F)F)c1	-6	-3	i	25*	1	0	i	26%*	-0.87	-22
CCOc1ccc(NC(=O)C2CCC(C)(C(=O)O)C2(C)C)cc1 (centres undefined)	1	-2	i	25*	7	-1	i	i	-1.1	-6
CCC(C)NC(=O)C1CCC(CNS(=O)(=O)c2ccccc2)CC1 (centres undefined)	-4	1	i	i	-1	3	i	i	-0.86	0
CCN(c1cccc(C(F)(F)F)c1)S(=O)(=O)c1ccc2c(c1)CCN2C(C)=O	-2	-1	x	25*	4	-1	18%*	i	-0.86	-6
CC(=O)Nc1ccc(NC(=O)CSc2ccccn2)cc1	2	0	i	i	-10	4	x	x	x	x
